Data taken from paper PMC3130141 (Archives of Drug Information, 2011).

Tests used:
[1] = test system: Japanese patients with advanced solid tumors; experiment: Laboratory assessments; type: in vivo, human; settings: for Blood sodium decreased, patients with grade ≥3 abnormal laboratory finding: cut-off <130 mmol/L; for Lymphocyte count decreased, patients with grade ≥3 abnormal laboratory finding / Lymphopenia, patients with grade ≥3 abnormal laboratory finding: cut-off <0.5 × 10^9/L; for Neutropenia, patients with grade ≥3 abnormal laboratory finding: cut-off <1.0 × 10^9/L; for Leukopenia, patients with grade ≥3 abnormal laboratory finding: cut-off <2.0 × 10^9/L; for Hemoglobin decreased, patients with grade ≥3 abnormal laboratory finding: cut-off <8.0 g/dL; for Thrombocytopenia, patients with grade ≥3 abnormal laboratory finding: cut-off <50.0 × 10^9/L; for Weight decreased, patients with grade ≥3 abnormal vital sign: cut-off ≥20% from baseline
[2] = test system: Japanese patients with advanced solid tumors; experiment: Dose-limiting toxicities and maximum tolerated dose during cycle 1; type: in vivo, human; settings: dose escalation halted at 25 mg
How it was run: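 Open-label dose escalation in sequential cohorts at 10, 15, 20 or 25 mg, given as a 1-h iv infusion on days 1, 8 and 15 of 28-day cycles. DLT: grade 3/4 hemolysis, grade 4 hematologic toxicity, febrile grade 3/4 neutropenia, prolonged diarrhea or vomiting, or other grade 3/4 non-hematologic toxicity (CTCAE v3.0). MTD: highest dose with ≤1 of 6 evaluable patients having a cycle 1 DLT.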

[3] = Plasma pharmacokinetics, non-compartmental analysis; type: in vivo, human; settings: for clearance / AUC(0-inf) / AUC(0-t) / Cmax / MRT / Vd / concentration at 24 h / half-life: human, plasma
How it was run: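 Plasma was sampled pre- and post-dose daily on days 1–8 of cycle 1 and on day 1 of cycle 2, after a 1-h iv infusion. Analysis was non-compartmental: Cmax by inspection; λz by log-linear terminal regression; AUC0–24h by linear trapezoidal rule, extrapolated to infinity via λz; CL as dose/AUC. Values are geometric mean (CV%) per cohort.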

[4] = test system: Japanese patients with advanced solid tumors; experiment: Efficacy: overall best response by RECIST version 1.0; type: in vivo, human
How it was run: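 Investigator-assessed overall best response by RECIST v1.0, with baseline imaging within 28 days before first dose. Re-imaging was on day 29 of cycles 1 and 2 and of subsequent odd-numbered cycles. […] Dosing was a 1-h iv infusion on days 1, 8 and 15 of 28-day cycles (10–25 mg cohorts). Results were summarized descriptively by dose group.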

[5] = test system: broad panel of solid and hematologic tumor cell lines; settings: cited from earlier work
[6] = test system: human tumor xenograft models including a primary bladder tumor model and the rituximab-insensitive non-Hodgkin's lymphoma model, DoHH2T53; settings: cited from earlier work
[7] = test system: Western patients with solid tumors; settings: cited from earlier work
[8] = Cycle 1, Day 8, Total, all doses (N = 18)
[9] = Cycle 1, Day 15, Total, all doses (N = 18)
[10] = Cycle 1, Day 22, Total, all doses (N = 18)

## Cc1ccc(C(=O)N(CCCN)C(c2nc3snc(C)c3c(=O)n2Cc2ccccc2)C(C)C)cc1 (stereo not shown) [AZD4877]
[1]; 10 mg (N = 3)
  Any grade ≥3 finding/vital sign, patients with grade ≥3 abnormal laboratory findings/vital signs: 1 (33) N (%)
  Blood sodium decreased, patients with grade ≥3 abnormal laboratory finding: 0 N (%)
  Lymphocyte count decreased, patients with grade ≥3 abnormal laboratory finding: 0 N (%)
  Lymphopenia, patients with grade ≥3 abnormal laboratory finding: 0 N (%)
  Neutropenia, patients with grade ≥3 abnormal laboratory finding: 1 (33) N (%)
  Leukopenia, patients with grade ≥3 abnormal laboratory finding: 0 N (%)
  Hemoglobin decreased, patients with grade ≥3 abnormal laboratory finding: 0 N (%)
  Thrombocytopenia, patients with grade ≥3 abnormal laboratory finding: 0 N (%)
  Weight decreased, patients with grade ≥3 abnormal vital sign: 0 N (%)
[1]; 15 mg (N = 3)
  Any grade ≥3 finding/vital sign, patients with grade ≥3 abnormal laboratory findings/vital signs: 1 (33) N (%)
  Blood sodium decreased, patients with grade ≥3 abnormal laboratory finding: 0 N (%)
  Lymphocyte count decreased, patients with grade ≥3 abnormal laboratory finding: 0 N (%)
  Lymphopenia, patients with grade ≥3 abnormal laboratory finding: 0 N (%)
  Neutropenia, patients with grade ≥3 abnormal laboratory finding: 1 (33) N (%)
  Leukopenia, patients with grade ≥3 abnormal laboratory finding: 0 N (%)
  Hemoglobin decreased, patients with grade ≥3 abnormal laboratory finding: 0 N (%)
  Thrombocytopenia, patients with grade ≥3 abnormal laboratory finding: 0 N (%)
  Weight decreased, patients with grade ≥3 abnormal vital sign: 0 N (%)
[1]; 20 mg (N = 6)
  Any grade ≥3 finding/vital sign, patients with grade ≥3 abnormal laboratory findings/vital signs: 4 (67) N (%)
  Blood sodium decreased, patients with grade ≥3 abnormal laboratory finding: 1 (17) N (%)
  Lymphocyte count decreased, patients with grade ≥3 abnormal laboratory finding: 0 N (%)
  Lymphopenia, patients with grade ≥3 abnormal laboratory finding: 0 N (%)
  Neutropenia, patients with grade ≥3 abnormal laboratory finding: 3 (50) N (%)
  Leukopenia, patients with grade ≥3 abnormal laboratory finding: 3 (50) N (%)
  Hemoglobin decreased, patients with grade ≥3 abnormal laboratory finding: 0 N (%)
  Thrombocytopenia, patients with grade ≥3 abnormal laboratory finding: 0 N (%)
  Weight decreased, patients with grade ≥3 abnormal vital sign: 1 (17) N (%)
[1]; 25 mg (N = 6)
  Any grade ≥3 finding/vital sign, patients with grade ≥3 abnormal laboratory findings/vital signs: 6 (100) N (%)
  Blood sodium decreased, patients with grade ≥3 abnormal laboratory finding: 0 N (%)
  Lymphocyte count decreased, patients with grade ≥3 abnormal laboratory finding: 1 (17) N (%)
  Lymphopenia, patients with grade ≥3 abnormal laboratory finding: 1 (17) N (%)
  Neutropenia, patients with grade ≥3 abnormal laboratory finding: 5 (83) N (%)
  Leukopenia, patients with grade ≥3 abnormal laboratory finding: 5 (83) N (%)
  Hemoglobin decreased, patients with grade ≥3 abnormal laboratory finding: 1 (17) N (%)
  Thrombocytopenia, patients with grade ≥3 abnormal laboratory finding: 1 (17) N (%)
  Weight decreased, patients with grade ≥3 abnormal vital sign: 0 N (%)
[1]; 25 mg dose cohort
  Patients experiencing grade ≥3 neutropenia: five of six
[1]; Cycle 1, Day 8, 10 mg (N = 3)
  Platelet count, mean (SD): 227.3 (36.7) 10^3/µL
  Total ANC (absolute neutrophil count), mean (SD): 2.00 (0.37) 10^3/µL
  White blood cell count, mean (SD): 4.13 (0.63) 10^3/µL
[1]; Cycle 1, Day 8, 15 mg (N = 3)
  Platelet count, mean (SD): 229.0 (35.9) 10^3/µL
  Total ANC (absolute neutrophil count), mean (SD): 3.23 (1.26) 10^3/µL
  White blood cell count, mean (SD): 5.50 (1.48) 10^3/µL
[1]; Cycle 1, Day 8, 20 mg (N = 6)
  Platelet count, mean (SD): 245.7 (45.5) 10^3/µL
  Total ANC (absolute neutrophil count), mean (SD): 1.81 (0.99) 10^3/µL
  White blood cell count, mean (SD): 2.97 (1.06) 10^3/µL
[1]; Cycle 1, Day 8, 25 mg (N = 6)
  Platelet count, mean (SD): 246.5 (99.7) 10^3/µL
  Total ANC (absolute neutrophil count), mean (SD): 2.00 (0.97) 10^3/µL
  White blood cell count, mean (SD): 3.01 (0.99) 10^3/µL
[1]; [8]
  Platelet count, mean (SD): 240.1 (62.6) 10^3/µL
  Total ANC (absolute neutrophil count), mean (SD): 2.14 (1.01) 10^3/µL
  White blood cell count, mean (SD): 3.60 (1.37) 10^3/µL
[1]; Cycle 1, Day 15, 10 mg (N = 3)
  Platelet count, mean (SD): 203.3 (46.5) 10^3/µL
  Total ANC (absolute neutrophil count), mean (SD): 1.25 (0.27) 10^3/µL
  White blood cell count, mean (SD): 3.59 (0.69) 10^3/µL
[1]; Cycle 1, Day 15, 15 mg (N = 3)
  Platelet count, mean (SD): 217.0 (6.1) 10^3/µL
  Total ANC (absolute neutrophil count), mean (SD): 2.33 (1.62) 10^3/µL
  White blood cell count, mean (SD): 4.66 (2.19) 10^3/µL
[1]; Cycle 1, Day 15, 20 mg (N = 6)
  Platelet count, mean (SD): 265.2 (79.5) 10^3/µL
  Total ANC (absolute neutrophil count), mean (SD): 1.49 (0.82) 10^3/µL
  White blood cell count, mean (SD): 2.82 (1.20) 10^3/µL
[1]; Cycle 1, Day 15, 25 mg (N = 6)
  Platelet count, mean (SD): 184.5 (85.1) 10^3/µL
  Total ANC (absolute neutrophil count), mean (SD): 0.57 (0.50) 10^3/µL
  White blood cell count, mean (SD): 1.58 (0.57) 10^3/µL
[1]; [9]
  Platelet count, mean (SD): 219.9 (73.9) 10^3/µL
  Total ANC (absolute neutrophil count), mean (SD): 1.28 (0.99) 10^3/µL
  White blood cell count, mean (SD): 2.84 (1.55) 10^3/µL
[1]; Cycle 1, Day 22, 10 mg (N = 3)
  Platelet count, mean (SD): 205.0 (54.0) 10^3/µL
  Total ANC (absolute neutrophil count), mean (SD): 1.68 (0.35) 10^3/µL
  White blood cell count, mean (SD): 4.09 (0.66) 10^3/µL
[1]; Cycle 1, Day 22, 15 mg (N = 3)
  Platelet count, mean (SD): 232.0 (7.9) 10^3/µL
  Total ANC (absolute neutrophil count), mean (SD): 2.30 (1.50) 10^3/µL
  White blood cell count, mean (SD): 4.53 (1.70) 10^3/µL
[1]; Cycle 1, Day 22, 20 mg (N = 6)
  Platelet count, mean (SD): 262.2 (48.0) 10^3/µL
  Total ANC (absolute neutrophil count), mean (SD): 1.25 (0.69) 10^3/µL
  White blood cell count, mean (SD): 2.64 (0.69) 10^3/µL
[1]; Cycle 1, Day 22, 25 mg (N = 6)
  Platelet count, mean (SD): 308.7 (117.3) 10^3/µL
  Total ANC (absolute neutrophil count), mean (SD): 1.41 (0.48) 10^3/µL
  White blood cell count, mean (SD): 2.73 (0.68) 10^3/µL
[1]; [10]
  Platelet count, mean (SD): 263.1 (81.1) 10^3/µL
  Total ANC (absolute neutrophil count), mean (SD): 1.55 (0.79) 10^3/µL
  White blood cell count, mean (SD): 3.23 (1.14) 10^3/µL
[1]; Total, all doses (N = 18)
  Any grade ≥3 finding/vital sign, patients with grade ≥3 abnormal laboratory findings/vital signs: 12 (67) N (%)
  Blood sodium decreased, patients with grade ≥3 abnormal laboratory finding: 1 (6) N (%)
  Lymphocyte count decreased, patients with grade ≥3 abnormal laboratory finding: 1 (6) N (%)
  Lymphopenia, patients with grade ≥3 abnormal laboratory finding: 1 (6) N (%)
  Neutropenia, patients with grade ≥3 abnormal laboratory finding: 10 (56) N (%)
  Leukopenia, patients with grade ≥3 abnormal laboratory finding: 8 (44) N (%)
  Hemoglobin decreased, patients with grade ≥3 abnormal laboratory finding: 1 (6) N (%)
  Thrombocytopenia, patients with grade ≥3 abnormal laboratory finding: 1 (6) N (%)
  Weight decreased, patients with grade ≥3 abnormal vital sign: 1 (6) N (%)
[1]; all doses, 18 patients
  Grade ≥3 leukopenia (laboratory finding), patients: 44%
  Grade ≥3 neutropenia (laboratory finding), patients: 56%
[2]
  Maximum tolerated dose (MTD): not defined
[3]; 10-25 mg
  Dose proportionality of exposure: not fully dose proportional
[3]; intravenous, 25 mg
  clearance: 325 to 373 mL/min
[3]; iv, 10 mg
  AUC(0-inf): 447 ng·h/mL
  AUC(0-t): 234 ng·h/mL
  Cmax: 63.4 ng/mL
  MRT: 34.2 h
  Vd: 766 L
  clearance: 373 mL/min
  concentration at 24 h: 4.9 ng/mL
  half-life: 28.7 h
[3]; iv, 15 mg
  AUC(0-inf): 671 ng·h/mL
  AUC(0-t): 424 ng·h/mL
  Cmax: 99.7 ng/mL
  MRT: 22.9 h
  Vd: 512 L
  clearance: 372 mL/min
  concentration at 24 h: 7.8 ng/mL
  half-life: 20.3 h
[3]; iv, 20 mg
  AUC(0-inf): 1430 ng·h/mL
  AUC(0-t): 882 ng·h/mL
  Cmax: 218 ng/mL
  MRT: 22.4 h
  Vd: 314 L
  clearance: 233 mL/min
  concentration at 24 h: 14.9 ng/mL
  half-life: 21.3 h
[3]; iv, 25 mg
  AUC(0-inf): 1280 ng·h/mL
  AUC(0-t): 838 ng·h/mL
  Cmax: 224 ng/mL
  MRT: 22.2 h
  Vd: 432 L
  clearance: 325 mL/min
  concentration at 24 h: 13.6 ng/mL
  half-life: 21.1 h
[4]; all doses
  Patients with complete or partial response: No patients
  Patients with stable disease ≥8 weeks: five of 16
[4]; all doses, stable disease defined as ≥8 weeks
  Overall best response (RECIST): stable disease
[4]; patient with thymus cancer, 20 mg cohort
  Duration of stable disease: ≥ 12 weeks
[5]
  Growth of tumor cell lines: inhibit growth
[6]
  Activity in human tumor xenograft models: activity was observed
[7]; 25 mg, clinical setting
  Monoaster formation (proof of mechanism): evidence of monoaster formation
[7]; 25 mg
  Tolerability in Western patients: acceptable tolerability profile
[7]; 30 mg, parallel US study
  Toxicity at 30 mg: experienced neutropenia
[7]; parallel US study
  Recommended dose for further evaluation: 25 mg
[7]; weekly treatment
  Best objective tumor response in Western patients: stable disease ≥12 weeks
